# Measurements from paper PMC5616077 (Toxicology Reports, 2016).
# Entries after “also recorded” stand apart in the source; their conditions may differ.
# How the values were obtained:
# [1] = tested on: HaCaT AHR-KD cells; experiment: Targeted metabolomics; type: cell-based, human; conditions: 48 h
# Outline: (§1)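 Cells in DMEM with 10% FCS were seeded at 1 × 10^5 cells/mL and exposed 24 h later for 48 h, 4 replicates; vehicle controls got 0.1% DMSO. Cells were washed with ice-cold 155 mM ammonium formate pH 7.4, pelleted, weighed and snap-frozen. Extracts went on the p180 kit with isotope-labelled standards, phenylisothiocyanate derivatisation and 5 mM ammonium acetate/methanol extraction. Read by LC–MS/MS (positive) and FIA-MS/MS (±), MRM; μM normalised to pellet weight.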
# [2] = MTT assay; type: cell-based, human; conditions: human, HaCaT wild-type (WT) cells; for EC50 at 48 h: calculated EC50 (cytotoxicity, viability), HaCaT WT, MTT
# [3] = tested on: HaCaT WT cells; experiment: Targeted metabolomics; type: cell-based, human; conditions: 48 h; for change of Gln level vs control (in words) / change of PCaa_C36:2 level vs control (in words) / C4:1 concentration / C4 concentration / C6 (C4:1-DC) concentration / C10:2 concentration / C12-DC concentration / C12:1 concentration / C18:1-OH concentration / C18:2 concentration / Gln concentration / PCaa_C32:2 concentration / PCaa_C36:2 concentration / PCae_C32:1 concentration / PCae_C34:2 concentration / PCae_C34:3 concentration / PCae_C36:2 concentration / PCae_C36:3 concentration / PCae_C38:1 concentration / PCae_C38:2 concentration / PCae_C38:3 concentration / PCae_C38:4 concentration / PCae_C40:4 concentration / PCae_C40:5 concentration / SM_C16:1 concentration / alpha-AAA concentration / change of alpha-AAA level vs control (in words) / change of carnitines (e.g. C18:2) vs control (in words): BAP 1 μM, DALP 0.01 μM; for change of Gln level vs control (in words) / change of PCaa_C36:2 level vs control (in words) / C4:1 concentration / C4 concentration / C6 (C4:1-DC) concentration / C10:2 concentration / C12-DC concentration / C12:1 concentration / C18:1-OH concentration / C18:2 concentration / Gln concentration / PCaa_C32:2 concentration / PCaa_C36:2 concentration / PCae_C32:1 concentration / PCae_C34:2 concentration / PCae_C34:3 concentration / PCae_C36:2 concentration / PCae_C36:3 concentration / PCae_C38:1 concentration / PCae_C38:2 concentration / PCae_C38:3 concentration / PCae_C38:4 concentration / PCae_C40:4 concentration / PCae_C40:5 concentration / SM_C16:1 concentration / alpha-AAA concentration: CRY 1 μM; for C4:1 concentration / C4 concentration / C6 (C4:1-DC) concentration / C10:2 concentration / C12-DC concentration / C12:1 concentration / C18:1-OH concentration / C18:2 concentration / Gln concentration / PCaa_C32:2 concentration / PCaa_C36:2 concentration / PCae_C32:1 concentration / PCae_C34:2 concentration / PCae_C34:3 concentration / PCae_C36:2 concentration / PCae_C36:3 concentration / PCae_C38:1 concentration / PCae_C38:2 concentration / PCae_C38:3 concentration / PCae_C38:4 concentration / PCae_C40:4 concentration / PCae_C40:5 concentration / SM_C16:1 concentration / alpha-AAA concentration: mean ± SD
# Outline: as §1
# [4] = tested on: HaCaT WT cells; experiment: MTT assay; type: cell-based, human; conditions: HaCaT WT, 48 h, up to 20 μM
# [5] = tested on: CYP1B1; experiment: Real-time PCR, AHR target gene induction; type: cell-based, human; conditions: for CYP1B1 mRNA induction (in words): 24 h
# [6] = tested on: CYP1B1; experiment: Western blot, protein level; type: cell-based, human; conditions: HaCaT WT, 24 h and 48 h
# [7] = tested on: HaCaT WT cells; experiment: Enzymatic determination of glutamine; type: cell-based, human; conditions: 48 h, BAP 1 μM, CRY 1 μM, DALP 0.01 μM
# [8] = tested on: HaCaT AHR-KD cells; experiment: MTT assay; type: cell-based, human; conditions: HaCaT AHR-KD, 48 h, up to 20 μM
# [9] = MTT assay; type: cell-based, human; conditions: human, HaCaT AHR knockdown (AHR-KD) cells
# [10] = tested on: CYP1A1; experiment: Western blot, protein level; type: cell-based, human; conditions: HaCaT WT, 24 h and 48 h
# [11] = tested on: CYP1A1; experiment: Real-time PCR, AHR target gene induction; type: cell-based, human; conditions: for CYP1A1 mRNA induction (in words): 24 h, BAP/CRY 0.1-3.5 μM
# [12] = tested on: carnitine palmitoyltransferase 1 (CPT1); conditions: liver of rats upon treatment; ref [55], [56]; cited from earlier work
# [13] = HaCaT cells, 2 and 8 h, up to 1 μM, data not shown
SMILES,change of Gln level vs control (in words) [3],change of PCaa_C36:2 level vs control (in words) [3],C4:1 concentration [3],C4 concentration [3],C6 (C4:1-DC) concentration [3],C10:2 concentration [3],C12-DC concentration [3],C12:1 concentration [3],C18:1-OH concentration [3],C18:2 concentration [3],Gln concentration [3],PCaa_C32:2 concentration [3],PCaa_C36:2 concentration [3],PCae_C32:1 concentration [3],PCae_C34:2 concentration [3],PCae_C34:3 concentration [3],PCae_C36:2 concentration [3],PCae_C36:3 concentration [3],PCae_C38:1 concentration [3],PCae_C38:2 concentration [3],other results
"c1ccc2c(c1)cc1ccc3cccc4ccc2c1c34 [BAP, benzo[a]pyrene]",strongly lowered,increased,1.1 ± 0.1 nmol/g pellet weight,2.5 ± 0.3 nmol/g pellet weight,2.3 ± 0.2 nmol/g pellet weight,1.0 ± 0.1 nmol/g pellet weight,3.8 ± 0.2 nmol/g pellet weight,1.2 ± 0.1 nmol/g pellet weight,0.9 ± 0.1 nmol/g pellet weight,1.0 ± 0.1 nmol/g pellet weight,77.1 ± 18.2 nmol/g pellet weight,103.6 ± 11.5 nmol/g pellet weight,2039.2 ± 198.8 nmol/g pellet weight,198.8 ± 17.1 nmol/g pellet weight,238.2 ± 23.8 nmol/g pellet weight,26.8 ± 3.1 nmol/g pellet weight,354.1 ± 28.2 nmol/g pellet weight,108.6 ± 10.5 nmol/g pellet weight,29.7 ± 2.2 nmol/g pellet weight,74.9 ± 6.3 nmol/g pellet weight,"change of Gln level vs control (in words) ([1]; BAP 1 μM, CRY 1 μM, DALP 0.01 μM): decreased; viability at 48 h, 20 µM [2]: ~80%; PCae_C38:3 concentration [3]: 33.8 ± 3.9 nmol/g pellet weight; PCae_C38:4 concentration [3]: 69.0 ± 7.3 nmol/g pellet weight; PCae_C40:4 concentration [3]: 11.7 ± 1.5 nmol/g pellet weight; PCae_C40:5 concentration [3]: 30.0 ± 2.5 nmol/g pellet weight; SM_C16:1 concentration [3]: 35.3 ± 3.4 nmol/g pellet weight; alpha-AAA concentration [3]: 5.7 ± 1.8 nmol/g pellet weight; change of alpha-AAA level vs control (in words) [3]: strong down-regulation; change of carnitines (e.g. C18:2) vs control (in words) [3]: strong up-regulation"
"c1ccc2c(c1)ccc1c3ccccc3ccc21 [CRY, chrysene]",weakly,increased,0.9 ± 0.2 nmol/g pellet weight,2.3 ± 0.5 nmol/g pellet weight,1.9 ± 0.3 nmol/g pellet weight,0.9 ± 0.1 nmol/g pellet weight,3.3 ± 0.6 nmol/g pellet weight,1.0 ± 0.2 nmol/g pellet weight,0.8 ± 0.1 nmol/g pellet weight,0.8 ± 0.1 nmol/g pellet weight,114.3 ± 12.8 nmol/g pellet weight,127.8 ± 17.3 nmol/g pellet weight,2097.1 ± 262.1 nmol/g pellet weight,231.2 ± 36.0 nmol/g pellet weight,275.4 ± 48.2 nmol/g pellet weight,29.7 ± 5.0 nmol/g pellet weight,385.0 ± 53.6 nmol/g pellet weight,120.5 ± 17.9 nmol/g pellet weight,29.9 ± 5.0 nmol/g pellet weight,78.0 ± 13.3 nmol/g pellet weight,"EC50 at 48 h [2]: 3800 nM; cytotoxicity / cell viability (in words) [4]: strong cytotoxic effects; CYP1B1 mRNA induction (in words) ([5]; HaCaT AHR-KD, CRY 0.1-3.5 μM): no significant induction; CYP1B1 mRNA induction (in words) ([5]; HaCaT WT, BAP/CRY 0.1-3.5 μM, DALP 0.01-0.03 μM): inducing both genes in WT cells but less strongly; SM, AC, LPC and BA concentrations vs control (in words) ([3]; 1 μM): remained completely unaffected; PCae_C38:3 concentration [3]: 34.7 ± 5.8 nmol/g pellet weight; PCae_C38:4 concentration [3]: 70.5 ± 9.1 nmol/g pellet weight; PCae_C40:4 concentration [3]: 12.8 ± 2.0 nmol/g pellet weight; PCae_C40:5 concentration [3]: 33.3 ± 4.2 nmol/g pellet weight; SM_C16:1 concentration [3]: 35.0 ± 3.8 nmol/g pellet weight; alpha-AAA concentration [3]: 14.2 ± 3.8 nmol/g pellet weight; CYP1B1 protein induction (in words) [6]: moderate induction; relative Gln level, enzymatic assay (in words) [7]: could not confirm the effect; cytotoxicity / cell viability (in words) [8]: strong cytotoxic effects; EC50 at 48 h [9]: 2000 nM; CYP1A1 protein induction (in words) [10]: moderate induction; CYP1A1 mRNA induction (in words) ([11]; HaCaT AHR-KD): no significant induction; CYP1A1 mRNA induction (in words) ([11]; HaCaT WT, DALP 0.01-0.03 μM): inducing both genes in WT cells but less strongly"
"c1ccc2c(c1)cc1ccc3cccc4c5ccccc5c2c1c34 [DALP, dibenzo[a,l]pyrene]",strongly lowered,measurable but insignificant decrease,1.3 ± 0.1 nmol/g pellet weight,2.9 ± 0.3 nmol/g pellet weight,2.5 ± 0.2 nmol/g pellet weight,1.1 ± 0.1 nmol/g pellet weight,4.2 ± 0.2 nmol/g pellet weight,1.4 ± 0.1 nmol/g pellet weight,1.0 ± 0.0 nmol/g pellet weight,1.1 ± 0.1 nmol/g pellet weight,65.7 ± 23.9 nmol/g pellet weight,81.9 ± 9.5 nmol/g pellet weight,1417.7 ± 173.7 nmol/g pellet weight,164.7 ± 17.4 nmol/g pellet weight,170.7 ± 25.4 nmol/g pellet weight,20.8 ± 3.3 nmol/g pellet weight,235.3 ± 25.3 nmol/g pellet weight,65.2 ± 8.9 nmol/g pellet weight,18.7 ± 1.2 nmol/g pellet weight,50.7 ± 5.2 nmol/g pellet weight,"metabolite levels vs control (in words) ([1]; 0.01 μM): remained virtually unaffected; EC50 at 48 h [2]: 35 nM; cytotoxicity / cell viability (in words) [4]: enhanced cytotoxicity; also recorded: very strong cytotoxicity; CYP1B1 mRNA induction at earlier time-points (in words) [5, 13]: no significant induction; PCae_C38:3 concentration [3]: 18.5 ± 1.8 nmol/g pellet weight; PCae_C38:4 concentration [3]: 38.1 ± 4.0 nmol/g pellet weight; PCae_C40:4 concentration [3]: 7.6 ± 0.5 nmol/g pellet weight; PCae_C40:5 concentration [3]: 16.5 ± 1.5 nmol/g pellet weight; SM_C16:1 concentration [3]: 25.5 ± 2.1 nmol/g pellet weight; alpha-AAA concentration [3]: 2.0 ± 1.1 nmol/g pellet weight; change of alpha-AAA level vs control (in words) [3]: strong down-regulation; change of carnitines (e.g. C18:2) vs control (in words) [3]: strong up-regulation; CYP1B1 protein induction (in words) [6]: no induction; relative Gln level, enzymatic assay (in words) [7]: downregulated approximately two-fold; cytotoxicity / cell viability (in words) [8]: remained unaffected; CYP1A1 protein induction (in words) [10]: no induction; CYP1A1 mRNA induction (in words) ([11]; HaCaT WT, DALP 0.01-0.03 μM): only weakly increased; CYP1A1 mRNA induction at earlier time-points (in words) [11, 13]: no significant induction"
"Clc1cc2c(cc1Cl)Oc1cc(Cl)c(Cl)cc1O2 [TCDD, 2,3,7,8-tetrachlorodibenzo-p-dioxin]",–,–,–,–,–,–,–,–,–,–,–,–,–,–,–,–,–,–,–,–,increase of carnitine palmitoyltransferase 1 (CPT1) [12]: more than 3 fold
